KCNK9 block = KCNK9 potassium channel inhibitors, primary screen, HEK293 cells, thallium flux | Potassium channel subfamily K member 9 (Homo sapiens), Q9NPC2 | AID 488922, 2010 | actives 1.2% (n = 310,000) | B-score at 10 µM | FluxOR thallium flux fluorescence; hits give low values;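 active = ratio B-score over 3 SD below the library mean, with starting fluorescence within 5 SD of its mean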;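 note: negative B-score means less thallium flux so channel inhibition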
Target sequence (Q9NPC2 whole entry, looked up): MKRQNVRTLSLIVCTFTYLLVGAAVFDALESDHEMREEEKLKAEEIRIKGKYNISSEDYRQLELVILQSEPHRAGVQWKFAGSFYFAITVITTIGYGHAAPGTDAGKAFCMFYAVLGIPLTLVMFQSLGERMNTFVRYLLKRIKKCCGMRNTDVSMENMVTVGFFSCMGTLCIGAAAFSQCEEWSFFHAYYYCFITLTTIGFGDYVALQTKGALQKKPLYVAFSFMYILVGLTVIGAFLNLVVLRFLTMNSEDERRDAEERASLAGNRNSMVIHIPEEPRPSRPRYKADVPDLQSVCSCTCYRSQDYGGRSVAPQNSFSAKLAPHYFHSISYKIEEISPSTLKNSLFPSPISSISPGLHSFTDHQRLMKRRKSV
hERG protect = hERG rescue from dofetilide block, primary screen, cell-based, CHO-hERG, FluxOR thallium flux, dofetilide IC70; actives 0.51% (n = 310,000); dofetilide IC70 present; AID 1511, 2009; activation (rescue from dofetilide block), less the hit threshold, % at 10 µM;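 active = activation above the mean of controls blocked by dofetilide plus 5 SD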;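 note: thallium influx through hERG after potassium depolarization seen as dye fluorescence rise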
Kir21 block = inhibitors of mouse Kir2.1 inward-rectifier potassium channel; actives 0.85% (n = 310,000); HEK293-Kir2.1, FluxOR thallium flux fluorescence; hits give low values; B-score at 10 µM; Inward rectifier potassium channel 2 (Mus musculus), P35561;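 active = fluorescence ratio B-score at or below minus 3 SD of library scores, with starting-brightness B-score within 2 SD, cut at about -4.2 in these data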;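 note: channel flux triggered by added potassium and thallium sulfate stimulus; B-score of peak minus minimum fluorescence over baseline after thallium stimulus; more negative B-score means stronger Kir2.1 block with less thallium influx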
KCNQ1 act = potentiators or activators of KCNQ1 channel, primary screen, cell-based, thallium flux, high-throughput. AID 2648, 2010. B-score at 10 µM. CHO-K1 KCNQ1, thallium flux FluxOR fluorescence; hits give high values. actives 0.35% (n = 310,000);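 active = fluorescence ratio B-score, a plate-corrected score, at least three library SD, with initial intensity B-score within 5 SD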
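Test system: CHO-K1 cells stably expressing KCNQ1 / Medium: assay buffer / Also added: depolarizing K+/Tl+ stimulus, K2SO4 and Tl2SO4 each 12.5 mM in 5x stock / Incubation: 90 min dye loading and 20 min compound exposure, both at room temperature / Signal: thallium influx via FluxOR fluorescence, kinetic imaging / Evaluation: B score of baseline-normalized fluorescence ratio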
KCNQ1 block = inhibitors of human KCNQ1 channel, primary screen, cell-based, thallium flux, high-throughput. Potassium voltage-gated channel subfamily KQT member 1 (Homo sapiens), P51787. CHO-K1 KCNQ1, FluxOR thallium flux fluorescence; hits give high values. B-score at 10 µM. actives 1.3% (n = 310,000);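 active = compounds whose thallium flux B-score, printed positive for inhibition, exceeds three library SD while starting fluorescence stays within three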;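 note: channel opened by potassium depolarization with thallium stimulus after 20 min compound exposure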
KCNK3 block = human KCNK3 channel inhibitors, primary screen, CHO cells, FluxOR thallium flux, B-score; FluxOR fluorescence; hits give low values; actives 0.84% (n = 340,000); B-score at 10 µM; Potassium channel subfamily K member 3 (Homo sapiens), O14649;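 active = B-score under library mean minus 4 SD, starting fluorescence ratio at most library mean plus 5 SD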;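 note: more negative B-score means stronger inhibition of thallium flux through KCNK3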
KCNK3 confirm = retest of human KCNK3 channel inhibitors, confirmation, CHO cells, FluxOR thallium flux, triplicate. shares compounds with KCNK3 block. FluxOR fluorescence; 0% buffer, 100% carvedilol maximal block. ratio percent of control, % at 10 µM. actives 99% (n = 2,400). AID 651638, 2012;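 active = ratio percent of control, averaged over triplicates, above buffer control mean plus 5 SD, cut at about 64% in these data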;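 note: ratio is the fluorescence rise from min to max over baseline after thallium stimulus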
KCNK3 uninduced = thallium flux inhibition in non-induced cells, primary screen, counter-screen for KCNK3 inhibitor project, cell-based, non-induced KCNK3 line, FluxOR thallium, triplicate; shares compounds with KCNK3 block; non-induced KCNK3 parental cells; hits give low values; thallium flux ratio (lower = more inhibition) at 10 µM; actives 40% (n = 2,400); AID 651747, 2012;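 active = thallium flux ratio, averaged over three wells, more than 5 SD below the buffer control mean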;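 note: host cells are CHO cells without KCNK3 induction; ratio is peak minus trough fluorescence over baseline then normalized to buffer controls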
Starred values were filed as active, the others as inactive; i = inactive; x = not tested or not shown. An excerpt weighted towards active compounds, which were near 3.7% of everything screened.

SMILES | KCNK9 block | hERG protect | Kir21 block | KCNQ1 act | KCNQ1 block | KCNK3 block | KCNK3 confirm | KCNK3 uninduced
COc1ccc(-c2csc3nc(-c4cccnc4)nc(Cl)c23)cc1OC | i | -15 | 0.08 | i | i | -8.7* | 101* | 0.15*
Oc1ccccc1-c1csc(-c2ccccc2)n1 | -6.6* | -9 | 1.6 | i | i | -9.1* | 115* | 0.14*
COC(=O)c1ccccc1Nc1ccnc(Cl)n1 | i | -7 | 0.86 | i | i | i | x | x
OC(CNCc1ccco1)COc1ccccc1 (stereo unspecified) | i | -4 | -0.05 | i | i | i | x | x
O=C1c2ccc([N+](=O)[O-])cc2C(=O)N1c1ccc(Cl)cn1 | i | -11 | -2.2 | i | i | i | x | x
CCC(C)Oc1cccc(C(=O)Nc2ccccc2N2CCOCC2)c1 (stereo unspecified) | i | -16 | 1.4 | i | i | -9.8* | 125* | 0.15*
C[C@@H](O)[C@H]1C(=O)N2C(C(=O)O)=C(S[C@@H]3CN[C@H](C(=O)N(C)C)C3)[C@H](C)[C@H]12 | i | -7 | 0.2 | i | i | x | x | x
CCN(CCCNC(=O)CNC(=O)c1nn(-c2ccc(OC)cc2)c(=O)c2ccccc12)c1cccc(C)c1 | i | -7 | -0.22 | i | i | -12* | 117* | i
CN(C)c1nc(Nc2ccccc2)nc(N(C)C)n1 | i | -11 | 1.1 | i | i | i | x | x
CCN(c1ccc(OC)cc1)S(=O)(=O)c1ccc(-c2cc(C)no2)s1 | i | 0 | -0.86 | i | i | -12* | 119* | i
COc1cc(/C=C2\SC(=S)N(Nc3ccccc3)C2=O)ccc1O | i | -4 | -0.83 | i | i | i | x | x
Cc1ccc(NS(=O)(=O)c2ccc3c(c2)OCCCO3)cc1S(=O)(=O)N1CCOCC1 | x | x | x | x | x | i | x | x
COc1cc(CC(=O)N(C)CC(=O)Nc2ccc(Cl)c(C(F)(F)F)c2)cc(OC)c1OC | i | -8 | 0.56 | i | i | -9.2* | 113* | i
O=C(Nc1ccccc1N1CCN(c2ccccc2)CC1)c1ccccc1 | i | -4 | 1.2 | i | i | -9.5* | 113* | 0.13*
CN(CCC#N)C(=O)CSc1ncnc2sc(-c3ccccc3)cc12 | i | -4 | -0.06 | i | i | i | x | x
CCCC(c1nnnn1Cc1ccc(OC)cc1)N1CCN(c2ccccc2)CC1 (stereo unspecified) | i | -2 | 0.05 | i | i | i | x | x
CC(=O)Oc1c(/C=C(\C#N)C(N)=O)[nH]c2ccccc12 | i | -12 | -5* | i | i | -9* | 101* | 0.14*
Cc1cc(NC(=O)CN2C(=O)NC3(CCCCC3)C2=O)ccc1N1CCCC1 | x | x | x | x | x | i | x | x
COCCn1c(-c2ccccc2)nc2ccccc21 | i | -11 | 1.6 | i | i | i | x | x
O=C(NCCCN1CCN(c2ccc(F)cc2)CC1)NC12CC3CC(CC(C3)C1)C2 | i | -16 | -1.8 | i | i | i | x | x
CC1=[N+]([O-])C(C)(C)C(c2ccc(Br)cc2)=[N+]1[O-] | i | -2 | 0.33 | i | i | i | x | x

Source: PubChem
